# Reference: ChEMBL document CHEMBL1156752, “Phosphinic tripeptides as dual angiotensin-converting enzyme C-domain and endothelin-converting enzyme-1 inhibitors” (J Med Chem, 2010)
# Legend:
# Neprilysin = Neprilysin (Homo sapiens, UniProt P08473); test: Inhibition of human somatic NEP
# Procedure, shortened: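 Human NEP (0.5 nM) preincubated 45 min with inhibitor, then Mca-Arg-Pro-Pro-Gly-Phe-Ser-Pro-Dpa-OH (5 μM, Km 2 μM) added. Run at 25 °C, pH 6.8 Hepes/NaCl/ZnCl2/Brij-35 buffer. Fluorescence increase read at ex 320/em 405 nm under initial rates. […] Ki obtained.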
# [1] = molecular target: T1, Endothelin-converting enzyme 1 (Homo sapiens, UniProt P42892); test: Inhibition of human somatic ECE1
# T1 sequence (P42892 whole entry): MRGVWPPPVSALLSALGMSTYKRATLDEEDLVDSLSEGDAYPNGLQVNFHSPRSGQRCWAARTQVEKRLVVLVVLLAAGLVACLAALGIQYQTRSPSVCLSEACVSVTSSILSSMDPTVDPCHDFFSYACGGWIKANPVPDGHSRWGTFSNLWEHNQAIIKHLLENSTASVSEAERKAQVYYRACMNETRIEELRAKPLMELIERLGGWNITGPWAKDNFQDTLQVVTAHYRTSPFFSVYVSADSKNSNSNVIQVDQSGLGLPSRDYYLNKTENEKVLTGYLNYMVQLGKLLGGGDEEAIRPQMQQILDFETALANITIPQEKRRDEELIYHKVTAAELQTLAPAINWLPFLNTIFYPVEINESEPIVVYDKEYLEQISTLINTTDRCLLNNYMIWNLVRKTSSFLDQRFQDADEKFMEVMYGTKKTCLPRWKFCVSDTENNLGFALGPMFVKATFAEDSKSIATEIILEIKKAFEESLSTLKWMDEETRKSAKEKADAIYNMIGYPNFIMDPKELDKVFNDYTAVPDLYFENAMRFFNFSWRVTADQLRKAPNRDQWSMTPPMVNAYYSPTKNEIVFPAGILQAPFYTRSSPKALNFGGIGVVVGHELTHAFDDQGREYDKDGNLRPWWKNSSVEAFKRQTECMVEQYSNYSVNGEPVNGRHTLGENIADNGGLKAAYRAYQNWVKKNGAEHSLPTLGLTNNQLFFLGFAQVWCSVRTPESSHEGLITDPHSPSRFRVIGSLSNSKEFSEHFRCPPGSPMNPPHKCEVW
# [2] = molecular target: T2, Angiotensin-converting enzyme (Homo sapiens, UniProt P12821); test: Inhibition of human somatic ACE C-terminal domain
# Collagenase 3 = Collagenase 3 (Homo sapiens, UniProt P45452); test: Inhibition of human MMP13
# [3] = molecular target: T2, Angiotensin-converting enzyme; test: Inhibition of human somatic ACE in presence of 1:50 diluted SHR rat plasma
# Procedure, shortened: (§1)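 ACE (1 nM final) and inhibitor at various concentrations incubated 45 min in this plasma. Reaction started with Mca-Ala-Ser-Asp-Lys-Dpa-OH (15 μM). Fluorescence monitored. Apparent Ki derived.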
# [4] = molecular target: T2, Angiotensin-converting enzyme; test: Inhibition of human somatic ACE in presence of 1:100 diluted SHR rat plasma complemented with 5 uM serum albumin; type: cell-free; procedure, shortened: as §1
# [5] = molecular target: T2, Angiotensin-converting enzyme; test: Inhibition of human somatic ACE in presence of buffer
# Rattus norvegicus [6] = test: Antihypertensive activity in spontaneously hypertensive rat assessed as mean arterial pressure at 10 mg/kg, iv; type: functional, Artery
# Procedure, shortened: (§2)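 Male SHR rats (250 g, 12 weeks old) anesthetized with Nesdonal (50 mg/kg ip), tracheotomized, body temperature kept at 37 °C. MAP recorded by femoral artery transducer. Inhibitor or vehicle ([…]) given as iv bolus through venous catheter after 20 min stabilization. MAP followed for 60 min, n = 6/dose.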
# Rattus norvegicus [7] = test: Antihypertensive activity in spontaneously hypertensive rat assessed as mean arterial pressure at 30 mg/kg, iv; type: functional, Artery; procedure, shortened: as §2
# [8] = molecular target: T2, Angiotensin-converting enzyme; test: Inhibition of human somatic ACE in presence of 1:100 diluted SHR rat plasma; type: cell-free; procedure, shortened: as §1
# [9] = molecular target: T2, Angiotensin-converting enzyme; test: Inhibition of human somatic ACE N-terminal domain
# Procedure, shortened: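 Human somatic ACE (0.5 nM) preincubated 45 min with inhibitor, then Mca-Ala-Ser-Asp-Lys-Dpa-OH substrate (8 μM) added. Continuous fluorescence read at ex 320/em 405 nm under initial-rate conditions. […] Ki calculated per domain.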
# Rattus norvegicus [10] = test: Antihypertensive activity in spontaneously hypertensive rat assessed as mean arterial pressure at 3 mg/kg, iv; type: functional, Artery; procedure, shortened: as §2
Structure (SMILES),Ki (Neprilysin) [nM],Ki [1] [nM],Ki [2] [nM],Ki (Collagenase 3) [nM],further results
O=C(N[C@@H](Cc1ccccc1)P(=O)(O)CC(Cc1ccc(-c2ccccc2)cc1)C(=O)N[C@@H](Cc1c[nH]c2ccccc12)C(=O)O)OCc1ccccc1 (some centres undefined),52,> 10000,12,–,–
O=C(N[C@@H](Cc1ccccc1)P(=O)(O)CC(CC1CC(c2ccc(C(F)(F)F)cc2)=NO1)C(=O)N[C@@H](Cc1c[nH]c2ccccc12)C(=O)O)OCc1ccccc1 (some centres undefined),> 5000,> 5000,20,–,–
O=C(N[C@@H](Cc1ccccc1)P(=O)(O)C[C@@H](Cc1cc(-c2ccccc2)no1)C(=O)N[C@@H](Cc1c[nH]c2ccccc12)C(=O)O)OCc1ccccc1,130,26,1.4,19,–
O=C(N[C@@H](Cc1ccccc1)P(=O)(O)C[C@H](Cc1cc(-c2ccccc2)no1)C(=O)N[C@@H](Cc1c[nH]c2ccccc12)C(=O)O)OCc1ccccc1,1850,8,36,1200,Ki [3]: 1520 nM; Ki [4]: 1510 nM; Ki [5]: 36 nM; Activity (Rattus norvegicus [6]): 148 mmHg; Activity (Rattus norvegicus [7]): 96 mmHg; Ki [8]: 500 nM
C[C@H](NC(=O)C(CC1CC(c2ccccc2)=NO1)CP(=O)(O)[C@H](Cc1ccccc1)NC(=O)OCc1ccccc1)C(=O)O (some centres undefined),85,2100,5,–,–
CS(=O)(=O)N[C@@H](CCCCN)C(=O)N[C@@H](Cc1ccccc1)P(=O)(O)CC1(C(=O)N[C@@H](Cc2c[nH]c3ccccc23)C(=O)O)CCCC1,–,–,–,–,IC50 (Neprilysin): 90 nM; IC50 [2]: 2.5 nM
O=C(O)[C@H](Cc1ccc2c(c1)oc1ccccc12)NCP(=O)(O)O,–,–,–,–,IC50 (Neprilysin): 2300 nM
O=C(N[C@@H](Cc1ccccc1)P(=O)(O)CC(Cc1ccccc1)C(=O)N[C@@H](Cc1c[nH]c2ccccc12)C(=O)O)OCc1ccccc1 (some centres undefined),1.4,1.2,–,–,–
O=C(N[C@@H](Cc1ccccc1)P(=O)(O)CC(Cc1cc(-c2ccccc2)no1)C(=O)N[C@@H](Cc1c[nH]c2ccccc12)C(=O)O)OCc1ccccc1 (some centres undefined),260,14,16,–,–
O=C(N[C@@H](Cc1ccccc1)P(=O)(O)C[C@@H](Cc1cc(-c2ccccc2)no1)C(=O)N[C@@H](Cc1ccccc1)C(=O)O)OCc1ccccc1,68,240,0.4,30,–
O=C(N[C@@H](Cc1ccccc1)P(=O)(O)CC(CC1CC(c2ccc(-c3ccccc3)cc2)=NO1)C(=O)N[C@@H](Cc1c[nH]c2ccccc12)C(=O)O)OCc1ccccc1 (some centres undefined),> 10000,> 10000,25,–,–
O=C(N[C@H]1CCS[C@H]2CCC[C@@H](C(=O)O)N2C1=O)[C@@H](S)Cc1ccccc1 [OMAPATRILAT],9,–,6,–,–
O=C(N[C@@H](Cc1ccccc1)P(=O)(O)CC(CC1CC(c2ccccc2)=NO1)C(=O)N[C@@H](Cc1c[nH]c2ccccc12)C(=O)O)OCc1ccccc1 (some centres undefined),2500,910,13,–,–
O=C(N[C@@H](Cc1ccccc1)P(=O)(O)C[C@@H](Cc1cc(-c2ccccc2)no1)C(=O)N[C@@H](Cc1ccc(O)cc1)C(=O)O)OCc1ccccc1,–,–,–,24,–
"O=C(N[C@@H](Cc1ccccc1)P(=O)(O)CC(Cc1cc(-c2ccccc2)no1)C(=O)N[C@@H](Cc1ccccc1)C(=O)O)OCc1ccccc1 (single isomer, unassigned)",> 10000,7.7,3.8,> 10000,Ki [3]: 340 nM; Ki [4]: 110 nM; Ki [5]: 3.8 nM; Ki [8]: 32 nM
"O=C(N[C@@H](Cc1ccccc1)P(=O)(O)C1CCC[C@H]1C(=O)N[C@@H](Cc1c[nH]c2ccccc12)C(=O)O)OCc1ccccc1 (single isomer, unassigned)",> 50000,> 50000,3,–,Ki [9]: 2500 nM
O=C(N[C@@H](Cc1ccccc1)P(=O)(O)C[C@H](Cc1cc(-c2ccccc2)no1)C(=O)N[C@@H](Cc1ccc(O)cc1)C(=O)O)OCc1ccccc1,6700,14,–,[…],Ki [3]: […]; Ki [4]: […]; Activity (Rattus norvegicus [10]): 147 mmHg; Activity (Rattus norvegicus [6]): 132 mmHg; Ki [8]: […]
